Results as given in ChEMBL document CHEMBL1126667, “CCK-B agonist or antagonist activities of structurally hindered and peptidase-resistant Boc-CCK4 derivatives” (J Med Chem, 1993).
Non-standard residues stand in square brackets, D forms with d. Residues, ends and D or L forms follow the SMILES beside them. *: point of attachment. NMe1Nal = CN[C@@H](Cc1cccc2ccccc12)C(=O)O; NMeW = CN[C@@H](Cc1c[nH]c2ccccc12)C(=O)O; 1Nal = N[C@@H](Cc1cccc2ccccc12)C(=O)O; 2Nal = N[C@@H](Cc1ccc2ccccc2c1)C(=O)O; Chg = N[C@H](C(=O)O)C1CCCCC1; Phg = N[C@H](C(=O)O)c1ccccc1; Nle = CCCC[C@H](N)C(=O)O; OtBu = CC(C)(C)O*

Target: T1, Gastrin/cholecystokinin type B receptor (Rattus norvegicus, UniProt P30553)
T1 sequence (P30553 whole entry): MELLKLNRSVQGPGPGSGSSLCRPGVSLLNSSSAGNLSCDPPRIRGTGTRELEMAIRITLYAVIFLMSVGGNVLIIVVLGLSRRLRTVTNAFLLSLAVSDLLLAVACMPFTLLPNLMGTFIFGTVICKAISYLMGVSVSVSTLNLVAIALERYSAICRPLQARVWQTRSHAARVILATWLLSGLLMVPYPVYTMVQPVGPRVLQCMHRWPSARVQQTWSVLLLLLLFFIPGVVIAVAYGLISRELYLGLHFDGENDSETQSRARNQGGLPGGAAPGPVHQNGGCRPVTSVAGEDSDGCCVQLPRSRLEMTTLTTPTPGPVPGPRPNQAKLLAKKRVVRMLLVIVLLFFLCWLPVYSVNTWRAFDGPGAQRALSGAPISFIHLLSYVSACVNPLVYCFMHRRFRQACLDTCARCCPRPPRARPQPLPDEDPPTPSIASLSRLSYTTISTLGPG
Assay: Affinity of compound on binding of [3H]pCCK-8 to the cholecystokinin type B receptor in rat brain membrane
Format: cell membranes
Summary of the method: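 Brain membranes (0.6 mg protein/mL; rat or guinea pig) incubated with 0.2 nM [3H]pCCK8 in 50 mM Tris-HCl pH 7.4, 5 mM MgCl2, 0.2 mg/mL bacitracin, 60 min at 25 °C. Filtered on BSA-precoated GF/B filters and counted. KI by Cheng-Prusoff; mean ± SEM of three experiments, each in triplicate.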

For CN(C)[C@@H](Cc1cccc2ccccc12)C(=O)N[C@@H](CC(=O)O)C(=O)N[C@H](C(=O)N[C@@H](Cc1c[nH]c2ccccc12)C(=O)OC(C)(C)C)c1ccccc1, which Ki is on record?
Its Ki is 51 nM.

Target: T2, Cholecystokinin receptor type A (Cavia porcellus, UniProt Q63931)
T2 sequence (Q63931 whole entry): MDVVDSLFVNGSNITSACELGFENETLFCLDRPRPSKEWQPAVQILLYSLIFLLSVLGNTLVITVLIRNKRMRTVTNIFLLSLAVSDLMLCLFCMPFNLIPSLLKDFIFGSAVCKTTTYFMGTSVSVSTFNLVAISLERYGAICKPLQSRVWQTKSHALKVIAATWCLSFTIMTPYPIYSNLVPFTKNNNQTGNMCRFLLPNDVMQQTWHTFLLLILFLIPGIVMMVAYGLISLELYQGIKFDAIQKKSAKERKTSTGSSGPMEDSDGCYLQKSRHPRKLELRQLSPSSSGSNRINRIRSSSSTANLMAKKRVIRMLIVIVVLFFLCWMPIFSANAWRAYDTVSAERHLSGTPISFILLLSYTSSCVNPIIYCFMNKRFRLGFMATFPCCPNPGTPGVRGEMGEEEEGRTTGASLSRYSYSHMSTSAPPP
Assay: Affinity of compound on binding of [3H]pCCK-8 to the cholecystokinin type A receptor in guinea pig pancreatic membrane
Format: cell membranes
Summary of the method: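 Competition binding on guinea pig pancreatic membranes (0.2 mg protein/mL) using [3H]pCCK8 at 0.2 nM. Nonspecific binding defined with 1 μM CCK8. Reaction stopped by filtration over BSA-precoated GF/B filters and counted. KI derived by Cheng-Prusoff.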

Which Ki does the source give for CN(C(=O)[C@H](Cc1ccccc1)NC(=O)[C@H](CC(=O)O)NC(=O)[C@@H](N)Cc1ccccc1)[C@H](Cc1c[nH]c2ccccc12)C(=O)OC(C)(C)C here?
Its Ki is 8000 nM.

With CN(C(=O)[C@@H](NC(=O)[C@H](CC(=O)O)NC(=O)[C@@H](N)Cc1cccc2ccccc12)C1CCCCC1)[C@@H](Cc1c[nH]c2ccccc12)C(=O)OC(C)(C)C (H-[1Nal]D[Chg][NMeW]-OtBu) as the compound, how does the Ki read?
The Ki was 2100 nM.

With CN(C(=O)[C@H](Cc1ccccc1)NC(=O)[C@H](CC(=O)O)NC(=O)[C@@H](N)Cc1ccccc1)[C@@H](Cc1c[nH]c2ccccc12)C(=O)OC(C)(C)C as the compound, how does the Ki read?
The Ki was 3200 nM.

Target: T2, Cholecystokinin receptor type A
Assay: Displacement of [3H]-pCCK-8 from cholecystokinin-A receptor in guinea pig pancreatic membrane
Format: cell membranes
Summary of the method: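 Competition binding on guinea pig pancreatic membranes (0.2 mg protein/mL) using [3H]pCCK8 at 0.2 nM. Reaction stopped by filtration over BSA-precoated GF/B filters and counted. KI derived by Cheng-Prusoff.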

For CN(C(=O)[C@@H](NC(=O)[C@H](CC(=O)O)NC(=O)[C@@H](N)Cc1cccc2ccccc12)c1ccccc1)[C@@H](Cc1c[nH]c2ccccc12)C(=O)OC(C)(C)C (H-[1Nal]D[Phg][NMeW]-OtBu), which Ki is on record?
Its Ki is 830 nM.

CCCC[C@H](NC(=O)[C@H](CC(=O)O)NC(=O)[C@@H](N)Cc1ccc2ccccc2c1)C(=O)N(C)[C@@H](Cc1c[nH]c2ccccc12)C(=O)OC(C)(C)C (H-[2Nal]D[Nle][NMeW]-OtBu) was tested. Which Ki did it give?
The Ki was 4200 nM.

Which Ki does the source give for CN(C)[C@@H](Cc1cccc2ccccc12)C(=O)N[C@@H](CC(=O)O)C(=O)N[C@H](C(=O)N[C@@H](Cc1c[nH]c2ccccc12)C(=O)OC(C)(C)C)C1CCCCC1 here?
The Ki was 5400 nM.

With CC(C)(C)OC(=O)[C@H](Cc1c[nH]c2ccccc12)NC(=O)[C@H](Cc1ccccc1)NC(=O)[C@H](CC(=O)O)NC(=O)[C@@H](N)Cc1cccc2ccccc12 (H-[1Nal]DFW-OtBu) as the compound, how does the Ki read?
The Ki was 2400 nM.

How did the Ki turn out when CCCC[C@H](NC(=O)[C@H](CC(=O)O)NC(=O)[C@H](Cc1cccc2ccccc12)NC)C(=O)N(C)[C@@H](Cc1c[nH]c2ccccc12)C(=O)OC(C)(C)C (H-[NMe1Nal]D[Nle][NMeW]-OtBu) was run?
Its Ki is 1200 nM.

CCCC[C@H](NC(=O)[C@H](CC(=O)O)NC(=O)[C@@H](N)Cc1cccc2ccccc12)C(=O)N(C)[C@@H](Cc1c[nH]c2ccccc12)C(=O)OC(C)(C)C was tested. Which Ki did it give?
Its Ki is 1200 nM.

CC(C)(C)OC(=O)[C@H](Cc1c[nH]c2ccccc12)NC(=O)[C@@H](NC(=O)[C@H](CC(=O)O)NC(=O)[C@@H](N)Cc1cccc2ccccc12)C1CCCCC1 (H-[1Nal]D[Chg]W-OtBu) was tested. Which Ki did it give?
Its Ki is 1400 nM.

For CCCC[C@H](NC(=O)[C@H](CC(=O)O)NC(=O)[C@@H](N)Cc1cccc2ccccc12)C(=O)N(C)[C@H](Cc1c[nH]c2ccccc12)C(=O)OC(C)(C)C, which Ki is on record?
The Ki was 6300 nM.

With CCCC[C@H](NC(=O)[C@H](CC(=O)O)NC(=O)[C@@H](N)Cc1ccccc1)C(=O)N(C)[C@@H](Cc1c[nH]c2ccccc12)C(=O)OC(C)(C)C (H-FD[Nle][NMeW]-OtBu) as the compound, how does the Ki read?
Its Ki is greater than 5000 nM.

How did the Ki turn out when CCCC[C@H](NC(=O)[C@H](CC(=O)O)NC(=O)[C@H](Cc1cccc2ccccc12)N(C)C)C(=O)N(C)[C@@H](Cc1c[nH]c2ccccc12)C(=O)OC(C)(C)C was run?
The Ki was 520 nM.

How did the Ki turn out when CN(C(=O)[C@H](Cc1ccccc1)NC(=O)[C@H](CC(=O)O)NC(=O)[C@@H](N)Cc1cccc2ccccc12)[C@@H](Cc1c[nH]c2ccccc12)C(=O)OC(C)(C)C (H-[1Nal]DF[NMeW]-OtBu) was run?
Its Ki is 3500 nM.

Which Ki does the source give for CN(C)[C@@H](Cc1cccc2ccccc12)C(=O)N[C@@H](CC(=O)O)C(=O)N[C@H](C(=O)N[C@@H](Cc1c[nH]c2ccccc12)C(=O)OC(C)(C)C)c1ccccc1 here?
The Ki was 1000 nM.

With CCCC[C@H](NC(=O)[C@H](CC(=O)O)NC(=O)[C@@H](N)Cc1ccccc1)C(=O)N[C@H](Cc1c[nH]c2ccccc12)C(=O)OC(C)(C)C (stereo in doubt; 13) as the compound, how does the Ki read?
The Ki was 1100 nM.

For CC(C)(C)OC(=O)[C@H](Cc1c[nH]c2ccccc12)NC(=O)[C@@H](NC(=O)[C@H](CC(=O)O)NC(=O)[C@@H](N)Cc1cccc2ccccc12)c1ccccc1 (H-[1Nal]D[Phg]W-OtBu), which Ki is on record?
Its Ki is 990 nM.
